From ChEMBL document CHEMBL1153883, “Cytotoxic, antioxidant activities and structure activity relationship of some newly synthesized terpenoidal oxaliplatin analogs” (Eur J Med Chem, 2009) come the findings set out here.

Molecules are shown by their SMILES.

The nature of data set [1]: Acute toxicity in Albino rat. The data set is classed as organism-based. As to conditions: in vivo.
The subject of data set [2] is HT-29. Nature of the data set: Cytotoxicity against human HT-29 cells at 50 ug/ml after 48 hrs by neutral red assay. The data set is classed as functional. The procedure, abridged:
(§1)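 HT-29 cells (Korean Cell Line Bank) were kept in DMEM with 10% FBS, penicillin and streptomycin at 37 °C under 5% CO2. Cells in 96-well plates were exposed to compounds for 12–48 h. The medium was replaced with fresh medium for neutral red uptake. Dye was extracted with 50% ethanol containing 50 mM sodium citrate (pH 4.2), and absorbance was read at 510 nm after 20 min.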

Data set [3] concerns HT-29. Nature of the data set: Cytotoxicity against human HT-29 cells at 100 ug/ml after 48 hrs by neutral red assay. It counts as functional. In short, it runs like this: as §1
For data set [4], the system named is HT-29. Briefly: Cytotoxicity against human HT-29 cells at 50 ug/ml after 12 hrs by neutral red assay. The data set is classed as functional. The procedure, abridged: as §1
In data set [5] the test system is HT-29. Nature of the data set: Cytotoxicity against human HT-29 cells at 100 ug/ml after 24 hrs by neutral red assay. It counts as functional. The procedure, abridged:
as §1

The test system of data set [6] is HT-29. Nature of the data set: Cytotoxicity against human HT-29 cells at 150 ug/ml after 12 hrs by neutral red assay. The data set is classed as functional. The procedure, abridged: as §1
The test system of data set [7] is HT-29. Nature of the data set: Cytotoxicity against human HT-29 cells at 100 ug/ml after 12 hrs by neutral red assay. The data set is classed as functional. The procedure, abridged: as §1
Data set [8] is described as follows: Antioxidant activity assessed as superoxide anion scavenging activity by NBT reduction method relative to Vitamin C. The data set is classed as functional. More on the design: concentration or dose not given beside the values.
The nature of data set [9]: Antioxidant activity assessed as superoxide anion scavenging activity by NBT reduction method. The data set is classed as functional. More on the design: concentration or dose not given beside the values. In short, it runs like this: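 Superoxide was generated by […]xanthine oxidase. Sample in 100 mM phosphate buffer (pH ~7.0) with xanthine oxidase (1.65 × 10^-2 units/ml) and NBT at 25 °C. The reaction was started by adding xanthine and followed by NBT reduction absorbance. Scavenging % was calculated from the absorbance increase with sample versus without sample (control).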

For data set [10], the system named is HT-29. Nature of the data set: Cytotoxicity against human HT-29 cells at 150 ug/ml after 24 hrs by neutral red assay. The data set is classed as functional. In short, it runs like this:
as §1

The test system of data set [11] is HT-29. Nature of the data set: Cytotoxicity against human HT-29 cells at 50 ug/ml after 24 hrs by neutral red assay. The data set is classed as functional. In short, it runs like this: as §1

As a reminder, the LD50 is the dose expected to kill half of the subjects tested. Regarding `CC1(C)[C@H](O)[C@@H](O)C[C@]2(C)[C@H]3C(=O)C=C4[C@@H]5C[C@@](C)(C(=O)O)CC[C@]5(C)CC[C@@]4(C)[C@]3(C)CC[C@@H]12`, in data set [1], the LD50 was determined as 656 mg/kg.
With `COC(=O)[C@@]1(C)CC[C@]2(C)CC[C@]3(C)C(=CC(=O)[C@@H]4[C@@]5(C)C[C@H](N=[N+]=[N-])[C@@H](N=[N+]=[N-])C(C)(C)[C@@H]5CC[C@]43C)[C@@H]2C1`, the Activity with HT-29 [2] is 36%; in the data set on HT-29 [3], 52%; in the data set with HT-29 [4] it was 29%; in the data set with HT-29 [5] it was 46%; in the data set on HT-29 [6], 55%; in the data set with HT-29 [7], 42%. Also, the Activity in data set [8] worked out at 1.51%; in data set [9], 68.1%; in the data set on HT-29 [10], 60%; in the data set on HT-29 [11], 31%. This compound also showed a 50% lethal dose (LD50) in data set [1] of 898 mg/kg.
`COC(=O)[C@@]1(C)CC[C@]2(C)CC[C@]3(C)C(=CC(=O)[C@@H]4[C@@]5(C)C[C@H](O)[C@@H](O)C(C)(C)[C@@H]5CC[C@]43C)[C@@H]2C1`: the Activity turned out to be 33% in the data set on HT-29 [2]; 42% with HT-29 [3]; 19% in the data set with HT-29 [4]; 41% in the data set with HT-29 [5]; 40% in the data set with HT-29 [6]; 39% with HT-29 [7]. Further, the Activity in data set [8] was found to be 1.45%; in data set [9], 65.1%; in the data set on HT-29 [10] it was 52%; in the data set on HT-29 [11], 21%. In addition, the LD50 in [1] came out at 793 mg/kg.
Turning to `COC(=O)[C@@]1(C)CC[C@]2(C)CC[C@]3(C)C(=CC(=O)[C@@H]4[C@@]5(C)C[C@H](N)[C@@H](N)C(C)(C)[C@@H]5CC[C@]43C)[C@@H]2C1`, the Activity with HT-29 [2] is 45%; with HT-29 [3], 58%; with HT-29 [4] it was 40%; with HT-29 [5], 50%; in the data set on HT-29 [6], 65%; in the data set with HT-29 [7], 48%. For the same compound, the Activity was found to be 1.56% in data set [8], 70.1% in data set [9], 70% in the data set with HT-29 [10] and 43% in the data set on HT-29 [11]. Besides, the LD50 in [1] came to 893 mg/kg.
Turning to `C[C@H]1[C@H](C)CC[C@]2(C(=O)O)CC[C@]3(C)C(=CC[C@@H]4[C@@]5(C)C[C@@H](O)[C@H](O)C(C)(C)[C@@H]5CC[C@]43C)[C@H]12` [COROSOLIC ACID], the LD50 in data set [1] was found to be 816 mg/kg.
On to `COC(=O)[C@]12CC[C@@H](C)[C@H](C)[C@H]1C1=CC[C@@H]3[C@@]4(C)C[C@@H](N=[N+]=[N-])[C@H](N=[N+]=[N-])C(C)(C)[C@@H]4CC[C@@]3(C)[C@]1(C)CC2`, for which the Activity with HT-29 [2] is on record as 40%; in the data set on HT-29 [3] it was 55%; in the data set with HT-29 [4], 33%; in the data set on HT-29 [5], 48%; in the data set with HT-29 [6], 61%; in the data set on HT-29 [7] it was 44%. For the same compound, the Activity in data set [8] was determined as 1.54%; in data set [9], 69.1%; with HT-29 [10], 66%; in the data set on HT-29 [11], 35%. Also, the LD50 in data set [1] amounted to 825 mg/kg.
On to `COC(=O)[C@]12CC[C@@H](C)[C@H](C)[C@H]1C1=CC[C@@H]3[C@@]4(C)C[C@@H](O)[C@H](O)C(C)(C)[C@@H]4CC[C@@]3(C)[C@]1(C)CC2` [COROSOLIC ACID METHYL ESTER], for which the Activity in the data set on HT-29 [2] is on record as 35%; in the data set on HT-29 [3], 50%; in the data set with HT-29 [4], 22%; in the data set with HT-29 [5], 44%; with HT-29 [6] it was 53%; with HT-29 [7], 40%. In addition, the Activity in data set [8] came out at 1.51%; in data set [9], 68%; with HT-29 [10], 58%; in the data set with HT-29 [11], 29%. In data set [1], this compound returned an LD50 of 818 mg/kg.
`O=C1O[C@H]([C@@H](O)CO)C(O)=C1O`: the values for the Activity in data set [8] and in data set [9] were 1% and 45%, respectively.
Turning to `COC(=O)[C@]12CC[C@@H](C)[C@H](C)[C@H]1C1=CC[C@@H]3[C@@]4(C)C[C@@H](N)[C@H](N)C(C)(C)[C@@H]4CC[C@@]3(C)[C@]1(C)CC2`, the Activity in the data set on HT-29 [2] came to 50%; in the data set with HT-29 [3], 62%; with HT-29 [4], 44%; in the data set with HT-29 [5], 60%; in the data set on HT-29 [6], 70%; with HT-29 [7], 56%. Besides, the Activity in data set [8] turned out to be 1.65%; in data set [9] it was 74.2%; in the data set with HT-29 [10] it was 75%; with HT-29 [11], 47%. In addition, the LD50 in [1] was 836 mg/kg.
